This is an account of results in paper PMC3983399 (Journal of Medicinal Chemistry, 2014).

Each structure is given as a SMILES string.

Series [1] concerns M14 melanoma cell line. In words: CellTiter-Glo viability assay, M14 cells. It counts as cell-based. The gist of the method: (§1)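 Cells plated at 1250/well in serum-free medium (F12 for CHO-K1 and A549, DMEM for M14). Compounds given as 10-point 1:3 dilution series starting at 300 µM before addition, with gefitinib as assay control. Incubated 72 h at 37 °C, 5% CO2. CellTiter-Glo added, 15 min at room temperature, luminescence read. Normalized to media-only (0%) and 1% DMSO-treated cells (100%). Percent inhibition is the mean of three experiments ± SD.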
A general note: Cellular ATP, detected with luciferase, serves as a proxy for viable cell number.

The test system of series [2] is A549 nonsmall cell lung cancer cell line. In words: CellTiter-Glo viability assay, A549 cells. Type of series: cell-based. The note with it: Homo sapiens, A549, read-out: Inhibition % @ 100 μM A549. In outline:
as §1

Series [3] concerns M14 cells. The experiment in a line: ApoTox-Glo triplex assay. The note with it: for cytotoxicity response / effect on cell viability (live cell protease): early time point (4 h); for time of caspase activity spike: time points 4, 24, 48, 72 h. It counts as cell-based. The gist of the method:
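M14 #5 cells, 1250/well in serum-free DMEM, preincubated 4 h at 37 °C, 5% CO2. Compounds (1:3 serial dilutions) incubated 4, 24, 48 and 72 h alongside ionomycin, terfenadine and panobinostat controls. Viability/cytotoxicity reagent (400 µM GF-AFC, 400 µM bis-AAF-R110 in reagent) 30 min at 37 °C; fluorescence Ex400/Em505 (live-cell protease) and Ex485/Em520 (dead-cell protease). Then Caspase-Glo 3/7, 30 min at room temperature, luminescence.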

The target of series [4] is HDAC1 (Homo sapiens, UniProt Q13547). In words: HDAC inhibition, HDAC1. Type of series: biochemical. The note with it: up to 100 μM, data not shown.
The target of series [5] is HDAC2 (Homo sapiens, UniProt Q92769). In words: HDAC inhibition, HDAC2. It counts as biochemical. Particulars: up to 100 μM, data not shown.
The target of series [6] is T1, HDAC6 (Homo sapiens, UniProt Q9UBN7).
T1 sequence (Q9UBN7 1-1215): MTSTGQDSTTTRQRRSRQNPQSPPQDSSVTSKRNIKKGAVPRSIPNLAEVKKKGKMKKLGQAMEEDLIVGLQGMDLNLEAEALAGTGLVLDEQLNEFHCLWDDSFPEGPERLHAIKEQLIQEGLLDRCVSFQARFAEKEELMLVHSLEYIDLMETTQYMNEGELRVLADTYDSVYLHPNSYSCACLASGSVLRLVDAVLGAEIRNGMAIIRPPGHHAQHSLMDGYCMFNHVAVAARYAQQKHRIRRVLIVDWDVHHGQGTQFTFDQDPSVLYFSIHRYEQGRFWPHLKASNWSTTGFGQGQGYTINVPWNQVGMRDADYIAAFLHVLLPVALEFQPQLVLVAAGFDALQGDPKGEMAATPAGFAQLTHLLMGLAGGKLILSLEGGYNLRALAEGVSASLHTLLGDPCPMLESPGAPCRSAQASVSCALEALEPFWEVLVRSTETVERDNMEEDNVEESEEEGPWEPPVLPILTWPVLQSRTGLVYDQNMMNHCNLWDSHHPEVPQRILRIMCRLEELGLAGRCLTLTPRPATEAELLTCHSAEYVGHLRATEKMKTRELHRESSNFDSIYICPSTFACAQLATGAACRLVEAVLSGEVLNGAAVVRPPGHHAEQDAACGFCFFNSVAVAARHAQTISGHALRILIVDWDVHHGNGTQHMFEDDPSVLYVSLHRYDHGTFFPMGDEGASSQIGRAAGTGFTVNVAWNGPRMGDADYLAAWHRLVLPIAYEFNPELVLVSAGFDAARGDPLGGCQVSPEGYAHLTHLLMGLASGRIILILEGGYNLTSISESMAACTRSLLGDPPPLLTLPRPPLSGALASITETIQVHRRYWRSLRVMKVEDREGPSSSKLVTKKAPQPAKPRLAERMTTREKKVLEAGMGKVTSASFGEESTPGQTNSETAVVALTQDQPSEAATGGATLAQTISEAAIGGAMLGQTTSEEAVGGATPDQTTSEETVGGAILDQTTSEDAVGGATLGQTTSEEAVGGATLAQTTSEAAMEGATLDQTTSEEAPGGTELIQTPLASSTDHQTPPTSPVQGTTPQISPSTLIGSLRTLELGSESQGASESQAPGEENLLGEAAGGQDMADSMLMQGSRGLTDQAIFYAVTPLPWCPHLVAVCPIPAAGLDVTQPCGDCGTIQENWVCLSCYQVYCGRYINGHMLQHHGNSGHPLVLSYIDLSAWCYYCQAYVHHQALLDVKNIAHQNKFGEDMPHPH
In words: HDAC inhibition, HDAC6. Type of series: biochemical. The note with it: up to 100 μM, data not shown.

The test system of series [7] is SKMEL-28 melanoma cell line. In words: Hexosaminidase viability assay, SKMEL-28. Type of series: cell-based. The note with it: Homo sapiens, SK-MEL-28, read-out: IC50 SKMEL-28, text. In outline:
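Cells in 96-well plates grown overnight, then treated 48 h with compound at 0–50 µM. Wells washed with PBS. Hexosaminidase substrate added for 30 min at 37 °C, followed by developer; absorbance read at 405 nm. Percent viability = (treated absorbance/control absorbance) × 100.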

Series [8] concerns melanoma cells with mutated Q61LNRAS and wild-type BRAF (M202 and M207). The note with it: up to 10 μM; cited from earlier work.

Sequence of HDAC1 (Q13547 whole entry, species assumed): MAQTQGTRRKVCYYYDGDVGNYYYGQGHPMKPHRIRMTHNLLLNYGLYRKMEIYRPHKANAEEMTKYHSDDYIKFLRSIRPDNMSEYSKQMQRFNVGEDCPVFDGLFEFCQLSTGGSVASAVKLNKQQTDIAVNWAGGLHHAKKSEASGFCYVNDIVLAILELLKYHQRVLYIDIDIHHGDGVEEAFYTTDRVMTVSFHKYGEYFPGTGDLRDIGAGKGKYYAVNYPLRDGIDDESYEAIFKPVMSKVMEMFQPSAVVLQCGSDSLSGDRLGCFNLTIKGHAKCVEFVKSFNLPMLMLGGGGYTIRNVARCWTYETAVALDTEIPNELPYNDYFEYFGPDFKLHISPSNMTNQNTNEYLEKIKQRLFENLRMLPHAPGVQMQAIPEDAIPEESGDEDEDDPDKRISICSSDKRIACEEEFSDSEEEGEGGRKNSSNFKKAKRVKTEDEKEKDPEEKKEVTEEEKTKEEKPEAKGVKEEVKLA
Sequence of HDAC2 (Q92769 whole entry): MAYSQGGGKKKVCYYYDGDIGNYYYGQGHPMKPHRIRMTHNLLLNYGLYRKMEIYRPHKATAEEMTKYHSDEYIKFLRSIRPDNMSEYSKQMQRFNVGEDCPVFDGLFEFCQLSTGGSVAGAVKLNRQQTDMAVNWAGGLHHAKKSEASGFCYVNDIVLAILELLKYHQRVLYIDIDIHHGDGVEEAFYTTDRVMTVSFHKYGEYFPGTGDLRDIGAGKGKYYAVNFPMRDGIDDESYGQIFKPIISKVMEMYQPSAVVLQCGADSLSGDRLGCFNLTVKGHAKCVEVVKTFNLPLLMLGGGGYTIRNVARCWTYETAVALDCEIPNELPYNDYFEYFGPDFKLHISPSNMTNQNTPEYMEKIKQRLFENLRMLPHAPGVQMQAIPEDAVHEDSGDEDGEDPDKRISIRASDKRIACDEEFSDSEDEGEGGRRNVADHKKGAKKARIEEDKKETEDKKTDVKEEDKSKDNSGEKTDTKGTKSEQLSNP

For orientation: inhibition means the relative decrease from the control value, in per cent. Consider `CCC[C@@H]1CNC(=O)C(=O)N1C[C@@H]1CCCN1C[C@H](Cc1ccc(O)cc1)N1C[C@@H](Cc2ccc(O)cc2)N(CC(CC)c2ccccc2)C(=O)C1=O` (some centres unmarked) [Compound 2], for which the inhibition at 100 µM worked out at 14 ± 3% in series [1] (Homo sapiens, M14, read-out: Inhibition % @ 100 μM M14) and 0% in series [2].
As for `O=C1NC[C@H](Cc2ccccc2)N(C[C@@H]2CCCN2C[C@@H](CC2CCCCC2)N2C[C@H](Cc3ccc(O)cc3)N(CCc3ccccc3)C(=O)C2=O)C1=O` [Compound 2155-14], in series [1] (100 μM), the “inhibition of M14 cell viability at highest tested concentration” value is recorded as “not able to inhibit M14 cell viability fully”. In series [3], the cytotoxicity response entry is “no markers for apoptosis and cytotoxicity”; the “effect on cell viability (live cell protease)” value is “no effect on cell viability”; the “time of caspase activity spike” value amounted to 24 h. Moreover, the HDAC1 inhibition result in series [4] is “lack of HDAC inhibition”. Besides, the HDAC2 inhibition result in series [5] was “lack of HDAC inhibition”. Further, in series [6], the HDAC6 inhibition entry was “lack of HDAC inhibition”.
As for `CCC[C@H]1CNC(=O)C(=O)N1C[C@@H]1CCCN1C[C@@H](CC1CCCCC1)N1C[C@H](Cc2ccc(O)cc2)N(CCc2ccccc2)C(=O)C1=O` [Compound 2155-17], in series [1] (ratio of IC50), the “selectivity for M14 over A549 cells” value was “approximately 5 fold” and the “selectivity for M14 over CHO-K1 cells” value was “more than 10 fold”.
Usually IC50 stands for the concentration that inhibits the measured activity by half. In the case of `O=C1NC[C@H](Cc2ccccc2)N(C[C@@H]2CCCN2C[C@H](Cc2ccccc2)N2C[C@H](Cc3ccc(O)cc3)N(CCC34CC5CC(CC(C5)C3)C4)C(=O)C2=O)C1=O` [Compound 2155-18], the IC50 in series [1] (Homo sapiens, M14, read-out: IC50 M14, Table 3, mean of three ± SD) came to 890 ± 70 nM; in series [7], 890 ± 70 nM. In series [4], the HDAC1 inhibition entry is “lack of HDAC inhibition”. In series [5], the HDAC2 inhibition result is “lack of HDAC inhibition”. In series [6], the HDAC6 inhibition entry is on record as “lack of HDAC inhibition”.
In the case of `C[C@H](CCC(=O)O)C[C@H](C)C[C@H](C)C(=O)/C=C(\O)[C@H](C)C[C@H](C)C/C=C/[C@@H](C)[C@@H](O)[C@@H](C)[C@@H](O)C[C@@H]1CC[C@@](C)([C@H]2CC[C@@](C)([C@@H](C)O)O2)O1` [ionomycin], in series [3], the cytotoxicity response entry was “strong cytotoxicity response”, the “effect on cell viability (live cell protease)” value is reported as “dose-dependent loss of viability” and the “time of caspase activity spike” value was “did not induce a spike in caspase activity”.
On the same counts, the results for `Cc1[nH]c2ccccc2c1CCNCc1ccc(/C=C/C(=O)NO)cc1` [panobinostat] are “no effect”, “no effect” and 24 to 48 h.
On the same counts, the results for `CC(C)(C)c1ccc(C(O)CCCN2CCC(C(O)(c3ccccc3)c3ccccc3)CC2)cc1` (centres unmarked) [terfenadine] are “cytotoxicity spike”, “early loss of cell viability” and 4 to 24 h.
With `CCCS(=O)(=O)Nc1ccc(F)c(C(=O)c2c[nH]c3ncc(-c4ccc(Cl)cc4)cc23)c1F` [vemurafenib], in series [8], the “activity against M202 and M207 melanoma cells” value was “inactive”.
